Source: PubChem (The Scripps Research Institute Molecular Screening Center)
CHO parental Ca = signal in parental CHO cells, OX1R antagonist counter-screen. parental CHO-K1, ATP-induced calcium, Fluo-8 fluorescence. inhibition, % at 5.6 µM. 330,000 compounds, 0.63% hits. AID 463079;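 active means inhibition above that plate's mean sample inhibition plus 3 SD, cut at about 26% in these data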
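material = parental CHO cells | also added = ATP as calcium-mobilizing challenge | dosing = single point at 5.6 µM | detection = intracellular calcium via Fluo-8 no-wash fluorescent dye | read-out = % inhibition | benchmarks = low control ATP plus DMSO, high control DMSO only | repeats = one well per compound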
OX1R antag-1 = human HCRTR1 antagonism. O43613. CHO/OX1R cells, Fluo-8 calcium fluorescence, orexin A. inhibition, % at 5 µM. 330,000 compounds, 0.43% hits;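 active means inhibition above its plate's threshold, mean inhibition of all tested compounds on the plate plus 3 SD, cut at about 37% in these data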
Target sequence (O43613 whole entry, looked up): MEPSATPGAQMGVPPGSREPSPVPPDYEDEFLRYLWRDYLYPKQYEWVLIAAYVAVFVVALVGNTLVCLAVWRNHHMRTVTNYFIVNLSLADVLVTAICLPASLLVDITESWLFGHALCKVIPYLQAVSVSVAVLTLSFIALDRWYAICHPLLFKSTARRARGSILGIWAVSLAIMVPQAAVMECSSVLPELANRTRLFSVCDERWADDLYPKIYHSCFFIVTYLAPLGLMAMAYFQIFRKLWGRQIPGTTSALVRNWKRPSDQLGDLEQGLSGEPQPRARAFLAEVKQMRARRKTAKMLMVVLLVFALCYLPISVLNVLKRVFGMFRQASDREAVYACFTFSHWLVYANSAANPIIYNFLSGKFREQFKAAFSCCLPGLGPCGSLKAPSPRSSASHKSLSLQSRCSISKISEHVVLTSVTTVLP
TAAR1 antagonist = human TAAR1 antagonism. CHO RD-HGA16 TAAR1, Fluo-8 calcium fluorescence, antagonist. Q96RJ0. inhibition, % at 3 µM. 360,000 compounds, 1.5% hits;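 active means inhibition above a per-plate cutoff, the mean inhibition of test compounds on that plate plus 3 SD, cut at about 49% in these data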
Target sequence (Q96RJ0 whole entry, looked up): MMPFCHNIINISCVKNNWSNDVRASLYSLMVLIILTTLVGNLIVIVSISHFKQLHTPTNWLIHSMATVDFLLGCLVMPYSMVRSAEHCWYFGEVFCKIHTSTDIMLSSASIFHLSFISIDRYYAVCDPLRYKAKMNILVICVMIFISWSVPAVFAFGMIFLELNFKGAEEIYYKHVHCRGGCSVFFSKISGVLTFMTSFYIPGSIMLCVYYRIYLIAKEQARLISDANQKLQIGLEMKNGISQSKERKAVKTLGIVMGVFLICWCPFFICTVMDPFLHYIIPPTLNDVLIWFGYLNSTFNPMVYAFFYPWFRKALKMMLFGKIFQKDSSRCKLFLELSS
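Material: RD-HGA16 CHO cells with stable hTAAR1 and Gα16; Dosing: single nominal final test compound concentration of 3 µM; Schedule: seeding 17-24 h prior, 75-min 37 °C, 30-min RT dye loading; Detection: kinetic Fluo-8 calcium fluorescence measurement; Measure: % inhibition from peak post-agonist over basal fluorescence ratio; Benchmarks: vehicle and agonist controls.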
GPR7 antagonist = antagonists of human GPR7 (neuropeptides B/W receptor 1); inhibition, % at 4.4 µM; GPR7-expressing cells, fluorescence antagonist assay; P48145; 290,000 compounds, 1.1% hits; in the data active means inhibition above about 16%, passing the limit was not always enough;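 further: cells stimulated with the agonist NPW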
TAAR1 ag = human TAAR1 agonism. CHO RD-HGA16 TAAR1, Fluo-8 calcium fluorescence; vehicle wells 0%, saturating PEA agonist 100%. activation, % at 3 µM. 360,000 compounds, 0.99% hits;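 active means activation above the mean activation of all test compounds in the run plus 3 SD, cut at about 38% in these data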
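Repeats: no replicates (n 1) | Material: CHO-derived RD-HGA16 cells with stable Gα16 and human TAAR1 | Technique: Kinetic Fluo-8 calcium fluorescence | Schedule: 17-24 h seeding, 75 min 37 °C dye, 30 min RT | Evaluation: % activation from peak over basal fluorescence ratio, DMSO-to-PEA scaled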
OX1R antag-2 = OX1R (human) antagonism; OX1R-expressing cells, FRET antagonist read-out; 330,000 compounds, 1.8% hits; O43613; inhibition, % at 6.6 µM; in the data active means inhibition mostly above about 38%, no sharp cut-off; inactive means mostly below about 40%
TAAR1 ag conf = human TAAR1 agonism, confirmed. AID 651783. shares compounds with TAAR1 ag. CHO RD-HGA16 TAAR1, Fluo-8 calcium fluorescence; scaled: DMSO 0%, maximal phenethylamine 100%. 2,400 compounds, 82% hits. activation, % at 3 µM;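 active means activation above a cutoff set at the run's mean compound activation plus 3 SD, cut at about 39% in these data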
Ga16 nonsel ag = counter-screen for TAAR1 agonists: nonselective agonists in parental cells; shares compounds with TAAR1 ag; CHO-Ga16 parental, Fluo-8 calcium fluorescence; normalized to maximal ATP response, DMSO zero; activation, % at 3 µM; 2,400 compounds, 50% hits;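 active means activation above the run cutoff, the mean activation over all tested wells plus 3 SD, cut at about 12% in these data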
TAAR1 desens = counter-screen for human TAAR1 agonists: agonists that desensitize TAAR1. shares compounds with TAAR1 ag. CHO RD-HGA16 hTAAR1, Fluo-8 calcium, beta-PEA response inhibition. inhibition, % at 3 µM. 2,400 compounds, 46% hits;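 active means inhibition above the run cutoff, the mean inhibition of all test compounds plus 3 SD, cut at about 49% in these data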;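 further: beta-PEA stimulus applied at its EC80; loss of beta-PEA calcium signal after compound pretreatment read as receptor desensitization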
Ga16 antag count = nonselective Ga16 antagonist in TAAR1 agonist counter-screen; shares compounds with TAAR1 ag; CHO-Ga16 ATP-induced calcium, Fluo-8 fluorescence; inhibition, % at 3 µM; 2,400 compounds, 39% hits;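 active means inhibition above the plate's mean compound inhibition plus 3 SD, computed per plate, cut at about 22% in these data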
Of the large screens only hits and unclear results are named; the others gave an inactive call (follow-up assays come after a bar, where shown). A selection: hits, their analogues and other compounds. The true share with any hit is near 4.6%.

Cc1ccc2cc(CNCCc3ccccc3C)c(=O)[nH]c2c1	TAAR1 antagonist 81, TAAR1 ag 76 | TAAR1 ag conf 83 | Ga16 nonsel ag inactive | TAAR1 desens 92 | Ga16 antag count inactive
COC(=O)C1=CO[C@@H](C)[C@H]2CN3CC[C@]4(C(=O)Nc5ccccc54)[C@@H]3C[C@H]12	none (no result: GPR7 antagonist)
COc1cc(OC)c(OC)cc1CNCCc1cccc(F)c1	TAAR1 ag 79 | TAAR1 ag conf 78 | Ga16 nonsel ag 12 | TAAR1 desens inactive | Ga16 antag count inactive
c1ccc2c(c1)CC1CNCc3cccc(c31)S2 (stereo not drawn)	TAAR1 ag 73 | TAAR1 ag conf 93 | Ga16 nonsel ag inactive | TAAR1 desens 79 | Ga16 antag count inactive
CN1CCC(N(C)c2nc(-c3ccc([N+](=O)[O-])cc3)nc3ccccc23)CC1	none (no result: CHO parental Ca, OX1R antag-1, OX1R antag-2)
COC(=O)C1=C(c2ccccc2OCc2ccccc2)C[C@@H]2CC[C@H]1N2C(=O)NCc1ccc(F)cc1	none (no result: GPR7 antagonist)
Cc1cccc(OP(N)(=O)Oc2cccc(C)c2)c1	none
CC(=O)N1Cc2cnnn2-c2ccccc2C1C#N (stereo not drawn)	none (no result: CHO parental Ca, OX1R antag-1, GPR7 antagonist, OX1R antag-2)
O=C1NC(=O)C(=Cc2ccc(Sc3ccccc3)o2)C(=O)N1	none
O=C(NCCN1CCC2(CC1)C(=O)NCN2c1ccccc1)c1ccc(F)c(F)c1	TAAR1 antagonist 103, TAAR1 ag 110 (no result: CHO parental Ca, OX1R antag-1, GPR7 antagonist, OX1R antag-2) | TAAR1 ag conf 102 | Ga16 nonsel ag 67 | TAAR1 desens 104 | Ga16 antag count 87
COc1ccc2c(CCN)c[nH]c2c1	TAAR1 ag 52 | TAAR1 ag conf 80 | Ga16 nonsel ag inactive | TAAR1 desens inactive | Ga16 antag count inactive
COc1ccc(C(c2nnnn2C2CCCCC2)N2CCC3(CC2)C(=O)NCN3c2ccccc2)cc1 (stereo not drawn)	none (no result: CHO parental Ca, OX1R antag-1, GPR7 antagonist, OX1R antag-2)
COC(=O)C1=CCCN(C)C1	TAAR1 ag 54 | TAAR1 ag conf 88 | Ga16 nonsel ag inactive | TAAR1 desens 57 | Ga16 antag count inactive
Nc1c(C(=O)NCCc2ccccc2)c2nc3ccccc3nc2n1CCN1CCOCC1	TAAR1 antagonist 74, TAAR1 ag 71 | TAAR1 ag conf inactive | Ga16 nonsel ag 13 | TAAR1 desens inactive | Ga16 antag count 43
Cc1cc(C)cc(N2C(=O)NC(=O)/C(=C\C=C\c3ccco3)C2=O)c1	TAAR1 ag 50 | TAAR1 ag conf 72 | Ga16 nonsel ag 47 | TAAR1 desens inactive | Ga16 antag count inactive
CN1CN(c2ccccc2)C2(CCN(CCCSc3ccccc3NC(=O)/C=C/c3ccccc3)CC2)C1=O	TAAR1 antagonist 102, TAAR1 ag 122 (no result: CHO parental Ca, OX1R antag-1, GPR7 antagonist, OX1R antag-2) | TAAR1 ag conf 125 | Ga16 nonsel ag 97 | TAAR1 desens 107 | Ga16 antag count 97
O=[N+]([O-])c1ccc(NCc2ccccc2)c2nonc12	CHO parental Ca 94, OX1R antag-1 108, TAAR1 antagonist 107, GPR7 antagonist 34, TAAR1 ag 954 | TAAR1 ag conf 496 | Ga16 nonsel ag 650 | TAAR1 desens 105 | Ga16 antag count 103
Cc1ccccc1CCNCc1ccc(Br)cc1	TAAR1 antagonist 50, TAAR1 ag 71 | TAAR1 ag conf 93 | Ga16 nonsel ag 14 | TAAR1 desens 67 | Ga16 antag count inactive
CCOc1ccc(NC(=O)c2c(C)nn(Cc3ccccc3)c2Cl)cc1	TAAR1 antagonist 64, TAAR1 ag 54 | TAAR1 ag conf 79 | Ga16 nonsel ag 43 | TAAR1 desens 76 | Ga16 antag count 46
N[C@@H]1C[C@H]1c1ccccc1	TAAR1 antagonist 78, TAAR1 ag 80 (no result: GPR7 antagonist) | TAAR1 ag conf 99 | Ga16 nonsel ag inactive | TAAR1 desens 86 | Ga16 antag count inactive
COc1ccc2[nH]c3c(c2c1)CCNC3	TAAR1 ag 44 (no result: GPR7 antagonist) | TAAR1 ag conf 59 | Ga16 nonsel ag inactive | TAAR1 desens inactive | Ga16 antag count inactive
CCCCCc1nc2c(c(=O)c3ccccc3n2C)c(=O)n1C1CCCCCC1	TAAR1 antagonist 85, TAAR1 ag 125 | TAAR1 ag conf 122 | Ga16 nonsel ag 96 | TAAR1 desens 93 | Ga16 antag count 85
CN1C(=O)C(=CN2CCN(C(=O)c3ccco3)CC2)C(=O)N(C)C1=S	TAAR1 ag 53 | TAAR1 ag conf 75 | Ga16 nonsel ag inactive | TAAR1 desens inactive | Ga16 antag count inactive
CCOC(=O)c1c(-n2c(C)cc(C=C3C(=O)NC(=O)NC3=O)c2C)sc2c1CCCC2	TAAR1 ag 47 | TAAR1 ag conf 53 | Ga16 nonsel ag 28 | TAAR1 desens inactive | Ga16 antag count 38
O=C(NCCN1CCC2(CC1)C(=O)NCN2c1ccccc1)c1cccc(F)c1	TAAR1 antagonist 74, TAAR1 ag 60 (no result: CHO parental Ca, OX1R antag-1, GPR7 antagonist, OX1R antag-2) | TAAR1 ag conf 39 | Ga16 nonsel ag 21 | TAAR1 desens 54 | Ga16 antag count 31
Cc1cccc(CCNCc2cc3cc(C)cc(C)c3[nH]c2=O)c1	TAAR1 antagonist 78, TAAR1 ag 108 | TAAR1 ag conf 102 | Ga16 nonsel ag inactive | TAAR1 desens 90 | Ga16 antag count inactive
O=C(C[N+]12CCC(CC1)C(O)C2)c1ccc(Br)cc1 (stereo not drawn)	none (no result: CHO parental Ca, OX1R antag-1, OX1R antag-2)
O=C(c1ccco1)c1cn(Cc2ccc(Cl)cc2)c2ccccc12	none
O=S(=O)(c1cccc(C(F)(F)F)c1)N1Cc2ccccc2-n2nncc2C1	none (no result: CHO parental Ca, OX1R antag-1, GPR7 antagonist, OX1R antag-2)
COc1ccc(CNCCc2cccc(F)c2)c2ccccc12	none (no result: CHO parental Ca, OX1R antag-1, TAAR1 antagonist, TAAR1 ag, OX1R antag-2)
CCCCCc1nc2ccccc2c(=O)n1-c1ccccc1[N+](=O)[O-]	none
CC(Cc1ccccc1)NC(=O)/C=C/C(=O)O (stereo not drawn)	none (no result: TAAR1 antagonist, TAAR1 ag) | Ga16 nonsel ag inactive | Ga16 antag count inactive
CCc1ccc(N2C(=O)NC(=O)/C(=C\C=C\c3ccco3)C2=O)cc1	TAAR1 ag 73 | TAAR1 ag conf 67 | Ga16 nonsel ag 26 | TAAR1 desens 69 | Ga16 antag count inactive
CCCCC(CC)CNCC(O)c1ccccc1 (stereo not drawn)	TAAR1 ag 53 | TAAR1 ag conf 64 | Ga16 nonsel ag inactive | TAAR1 desens inactive | Ga16 antag count inactive
COC(=O)C1=C(c2ccc(Cl)c(C(F)(F)F)c2)C[C@@H]2CC[C@H]1N2C(=O)NCc1ccco1	none (no result: GPR7 antagonist)
